The results in this text go back to PMC8848307 (Journal of medicinal chemistry, 2019).

Experiment [1] has as its target human recombinant STAT3 SH2 protein (Homo sapiens, UniProt P40763). Nature of the experiment: Fluorescence polarization. The experiment is classed as binding. As to conditions: for times less potent than SI-109 in binding to STAT3: ratio of binding affinities vs SI-109.
Experiment [2] concerns the target T1, STAT3 protein (Homo sapiens, UniProt P40763). Nature of the experiment: Western blotting of STAT3 degradation in Molm-16 cells. It is filed as cell-based. As to conditions: for times less potent than SD-36 in STAT3 degradation: Molm-16 cells, ratio of DC50; for degradation of total STAT3 and pSTAT3^Y705 proteins: Molm-16, concentrations up to 10 μM. On the technique in general: In western blotting, separated proteins are transferred to a membrane and probed.

Experiment [3] concerns the target T1, STAT3 protein. Nature of the experiment: Western blotting of STAT3 degradation in SU-DHL-1 cells. It is filed as cell-based. As to conditions: for times less potent than SD-36 in STAT3 degradation: SU-DHL-1 cells, ratio of DC50; for reducing the levels of STAT3 and pSTAT3^Y705 proteins: SU-DHL-1, up to 5 μM.
Experiment [4] deals with STAT3 protein (Mus musculus, UniProt P42227). Briefly: Pharmacodynamics in native mouse spleen tissue. As to conditions: single intravenous dose, 25 mg/kg, CD-1 mice. It is filed as in vivo. An outline of the steps: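 Female CD-1 mice received a single intravenous dose of test compound or vehicle (10% PEG400 + 90% PBS). Mice were euthanized at set time points and spleens harvested. Native spleen lysates were immunoblotted for STAT3.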

A further experiment deals with Molm-16 cell line. Briefly: Cell growth assay. As to conditions: Molm-16. The experiment is classed as cell-based.

Each structure is given as a SMILES string. “And” between values parts separate entries of the source, which are not always exact repeats. Equal entries are not always repeated.

human recombinant STAT3 SH2 protein, sequence (P40763 127-688): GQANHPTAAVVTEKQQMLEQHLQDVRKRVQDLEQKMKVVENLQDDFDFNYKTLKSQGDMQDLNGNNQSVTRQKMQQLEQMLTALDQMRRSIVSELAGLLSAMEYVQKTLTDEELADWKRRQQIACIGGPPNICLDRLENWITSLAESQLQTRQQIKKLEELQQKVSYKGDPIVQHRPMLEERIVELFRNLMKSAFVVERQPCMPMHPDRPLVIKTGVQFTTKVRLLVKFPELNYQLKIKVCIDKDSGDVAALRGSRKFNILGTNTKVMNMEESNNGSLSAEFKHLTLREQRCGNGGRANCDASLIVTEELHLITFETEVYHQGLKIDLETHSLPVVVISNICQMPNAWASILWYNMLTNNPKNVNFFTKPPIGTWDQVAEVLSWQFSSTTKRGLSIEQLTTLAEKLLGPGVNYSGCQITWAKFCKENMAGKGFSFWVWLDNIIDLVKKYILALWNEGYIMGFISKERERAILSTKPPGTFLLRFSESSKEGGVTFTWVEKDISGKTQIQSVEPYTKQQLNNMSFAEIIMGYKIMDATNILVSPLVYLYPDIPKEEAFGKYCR
T1 sequence (P40763 whole entry): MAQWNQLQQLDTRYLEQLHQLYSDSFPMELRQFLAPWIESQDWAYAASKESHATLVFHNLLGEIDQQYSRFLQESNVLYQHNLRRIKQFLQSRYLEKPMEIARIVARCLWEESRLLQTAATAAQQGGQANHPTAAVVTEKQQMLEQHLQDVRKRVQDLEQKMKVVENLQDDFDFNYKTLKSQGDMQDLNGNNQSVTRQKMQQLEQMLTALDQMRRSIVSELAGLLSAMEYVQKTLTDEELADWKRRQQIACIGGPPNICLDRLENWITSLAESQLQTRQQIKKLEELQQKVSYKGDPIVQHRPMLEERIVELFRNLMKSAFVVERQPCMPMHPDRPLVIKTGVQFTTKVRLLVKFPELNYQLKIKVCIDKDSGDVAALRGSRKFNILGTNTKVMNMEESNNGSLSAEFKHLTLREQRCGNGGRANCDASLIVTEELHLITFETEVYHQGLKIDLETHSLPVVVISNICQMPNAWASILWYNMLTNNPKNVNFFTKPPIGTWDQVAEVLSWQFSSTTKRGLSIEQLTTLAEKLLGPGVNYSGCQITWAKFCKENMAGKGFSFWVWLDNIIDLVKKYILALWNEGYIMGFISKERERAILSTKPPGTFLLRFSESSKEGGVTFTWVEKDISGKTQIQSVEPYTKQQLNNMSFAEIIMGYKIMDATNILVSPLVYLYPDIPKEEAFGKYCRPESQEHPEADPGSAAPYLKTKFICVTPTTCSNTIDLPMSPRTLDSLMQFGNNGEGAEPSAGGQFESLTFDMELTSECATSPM
STAT3 protein (Mus musculus, UniProt P42227), sequence (P42227 whole entry): as the sequence (P40763 whole entry) above, with E760D counted along it

Turning to `NC(=O)CC[C@H](NC(=O)[C@@H]1CC[C@@H]2CCCC[C@H](NC(=O)c3cc4cc(CP(=O)(O)O)ccc4[nH]3)C(=O)N21)C(=O)NCc1ccccc1` [Compound 3, (2-((3S,6S)-3-((S)-5-Amino-1-(benzylamino)-1,5-dioxopentan-2-ylcarbamoyl)-5-oxodecahydropyrrolo[1,2-a]azocin-6-ylcarbamoyl)-1H-indol-5-yl)methylphosphonic Acid], in experiment [1] (ratio of Ki vs compound 2), the “times weaker than 2 in binding to STAT3” value was determined as 30 times.
Turning to `NC(=O)CC[C@H](NC(=O)[C@@H]1CC[C@@H]2CCCC[C@H](NC(=O)c3cc4cc(C(F)(F)P(=O)(O)O)ccc4[nH]3)C(=O)N21)C(=O)NCc1ccccc1` [Compound 4, (2-((3S,6S)-3-((S)-5-Amino-1-(benzylamino)-1,5-dioxopentan-2-ylcarbamoyl)-5-oxodecahydropyrrolo[1,2-a]azocin-6-ylcarbamoyl)-1H-indol-5-yl)difluoromethylphosphonic Acid], the “times more potent than 3 in binding to STAT3” value in experiment [1] (ratio of Ki vs compound 3) is > 100 times.
In the case of `CC(=O)N1CC[C@H]2CC[C@@H](C(=O)N[C@@H](CCC(N)=O)C(=O)NC(c3ccccc3)c3ccccc3)N2C(=O)[C@@H](NC(=O)c2cc3cc(OP(=O)(O)O)ccc3[nH]2)C1` [Compound 9, 2-(((5S,8S,10aR)-3-Acetyl-8-(((S)-5-amino-1-(benzhydrylamino)-1,5-dioxopentan-2-yl)carbamoyl)-6-oxodecahydropyrrolo[1,2-a][1,5]diazocin-5-yl)carbamoyl)-1H-indol-5-yl Dihydrogen Phosphate], the “times less potent than SI-109 in binding to STAT3” value in experiment [1] amounted to 2 times.
For `CC(=O)N1CC[C@H]2CC[C@@H](C(=O)N[C@@H](CCC(N)=O)C(=O)NC(c3ccccc3)c3ccccc3)N2C(=O)[C@@H](NC(=O)c2cc3cc(CP(=O)(O)O)ccc3[nH]2)C1` [Compound 10, ((2-(((5S,8S,10aR)-3-Acetyl-8-(((S)-5-amino-1-(benzhydrylamino)-1,5-dioxopentan-2-yl)carbamoyl)-6-oxodecahydropyrrolo[1,2-a][1,5]diazocin-5-yl)carbamoyl)-1 H-indol-5-yl)methyl)phosphonic Acid], the “times less potent than SI-109 in binding to STAT3” value in experiment [1] is 14 times.
Consider `CC(=O)N1CC[C@H]2CC[C@@H](C(=O)N[C@@H](CCC(N)=O)C(=O)NC(c3ccccc3)c3ccccc3)N2C(=O)[C@@H](NC(=O)/C=C(\C)c2ccc(C(F)(F)P(=O)(O)O)cc2)C1` [Compound 11, ((4-((E)-4-(((5S,8S,10aR)-3-Acetyl-8-(((S)-5-amino-1-(benzhydrylamino)-1,5-dioxopentan-2-yl)carbamoyl)-6-oxodecahydropyrrolo[1,2-a][1,5]diazocin-5-yl)amino)-4-oxobut-2-en-2-yl)phenyl)difluoromethyl)phosphonic Acid], for which the “times less potent than SI-109 in binding to STAT3” value in experiment [1] is recorded as > 10 times.
As to `NC(=O)CC[C@H](NC(=O)[C@@H]1CC[C@@H]2CCN(CCCCCCC#Cc3cccc4c3CN(C3CCC(=O)NC3=O)C4=O)C[C@H](NC(=O)c3cc4cc(C(F)(F)P(=O)(O)O)ccc4[nH]3)C(=O)N21)C(=O)NC(c1ccccc1)c1ccccc1` (stereo partly drawn) [Compound 17, ((2-(((5S,8S,10aR)-8-(((S)-5-Amino-1-(benzhydrylamino)-1,5-dioxopentan-2-yl)carbamoyl)-3-(8-(2-(2,6-dioxopiperidin-3-yl)-1-oxoisoindolin-4-yl)oct-7-yn-1-yl)-6-oxodecahydropyrrolo[1,2-a][1,5]diazocin-5-yl)carbamoyl)-1H-indol-5-yl)difluoromethyl)phosphonic Acid], the figures for the “times less potent than SD-36 in STAT3 degradation” value on STAT3 protein [2] and at STAT3 protein [3] were > 10 times and 30 times, respectively.
As for `NC(=O)CC[C@H](NC(=O)[C@@H]1CC[C@@H]2CCN(C(=O)NCCCCC#Cc3cccc4c3CN(C3CCC(=O)NC3=O)C4=O)C[C@H](NC(=O)c3cc4cc(C(F)(F)P(=O)(O)O)ccc4[nH]3)C(=O)N21)C(=O)NC(c1ccccc1)c1ccccc1` (stereo partly drawn) [Compound 19, ((2-(((5S,8S,10aR)-8-(((S)-5-Amino-1-(benzhydrylamino)-1,5-dioxopentan-2-yl)carbamoyl)-3-((6-(2-(2,6-dioxopiperidin-3-yl)-1-oxoisoindolin-4-yl)hex-5-yn-1-yl)carbamoyl)-6-oxodecahydropyrrolo[1,2-a][1,5]diazocin-5-yl)carbamoyl)-1H-indol-5-yl)difluoromethyl)phosphonic Acid], on STAT3 protein [4], the “persistence of STAT3 reduction in spleen” value is on record as “more than 48 h” and the “reducing STAT3 protein in native mouse spleen tissue” value is reported as “very effective”.
`NC(=O)CC[C@H](NC(=O)[C@@H]1CC[C@@H]2CCN(C(=O)CCCCCC#Cc3cccc4c3C(=O)N(C3CCC(=O)NC3=O)C4=O)C[C@H](NC(=O)c3cc4cc(C(F)(F)P(=O)(O)O)ccc4[nH]3)C(=O)N21)C(=O)NC(c1ccccc1)c1ccccc1` (stereo partly drawn) [Compound 27, ((2-(((5S,8S,10aR)-8-(((S)-5-Amino-1-(benzhydrylamino)-1,5-dioxopentan-2-yl)carbamoyl)-3-(8-(2-(2,6-dioxopiperidin-3-yl)-1,3-dioxoisoindolin-4-yl)oct-7-ynoyl)-6-oxodecahydropyrrolo[1,2-a][1,5]diazocin-5-yl)carbamoyl)-1H-indol-5-yl)difluoromethyl)phosphonic Acid]: on STAT3 protein [2], the “times less potent than SD-36 in STAT3 degradation” value was > 50 times. In addition, on STAT3 protein [3], the “reducing the levels of STAT3 and pSTAT3^Y705 proteins” value is “ineffective”.
As to `NC(=O)CC[C@H](NC(=O)[C@@H]1CC[C@@H]2CCN(C(=O)CCCCCC#Cc3cccc4c3CN(C3CCC(=O)NC3=O)C4=O)C[C@H](NC(=O)c3cc4cc(C(F)(F)P(=O)(O)O)ccc4[nH]3)C(=O)N21)C(=O)NCc1ccccc1` (stereo partly drawn) [Compound 30, ((2-(((5S,8S,10aR)-8-(((S)-5-Amino-1-(benzylamino)-1,5-dioxopentan-2-yl)carbamoyl)-3-(8-(2-(2,6-dioxopiperidin-3-yl)-1-oxoisoindolin-4-yl)oct-7-ynoyl)-6-oxodecahydropyrrolo-[1,2-a][1,5]diazocin-5-yl)carbamoyl) −1H-indol-5-yl)difluoromethyl)phosphonic Acid], the results for the “times less potent than SD-36 in STAT3 degradation” value at STAT3 protein [2] and at STAT3 protein [3] were 4 times and 2 times, respectively.
Turning to `CNC(=O)[C@H](CCC(N)=O)NC(=O)[C@@H]1CC[C@@H]2CCN(C(=O)CCCCCC#Cc3cccc4c3CN(C3CCC(=O)NC3=O)C4=O)C[C@H](NC(=O)c3cc4cc(C(F)(F)P(=O)(O)O)ccc4[nH]3)C(=O)N21` (stereo partly drawn) [Compound 31, ((2-(((5S,8S,10aR)-8-(((S)-5-Amino-1-(methylamino)-1,5-dioxopentan-2-yl)carbamoyl)-3-(8-(2-(2,6-dioxopiperidin-3-yl)-1-oxoisoindolin-4-yl)oct-7-ynoyl)-6-oxodecahydropyrrolo-[1,2-a][1,5]diazocin-5-yl)carbamoyl)-1H-indol-5-yl)difluoromethyl)phosphonic Acid], the “times less potent than SD-36 in STAT3 degradation” value on STAT3 protein [2] was 10 times and > 10 times; on STAT3 protein [3] it was 30 times.
Turning to `NC(=O)CC[C@H](NC(=O)[C@@H]1CC[C@@H]2CCN(C(=O)CCCCCC#Cc3cccc4c3CN(C3CCC(=O)NC3=O)C4=O)C[C@H](NC(=O)c3cc4cc(OP(=O)(O)O)ccc4[nH]3)C(=O)N21)C(=O)NC(c1ccccc1)c1ccccc1` (stereo partly drawn) [Compound 32, 2-(((5S,8S,10aR)-8-(((S)-5-Amino-1-(benzhydrylamino)-1,5-dioxopentan-2-yl)carbamoyl)-3-(8-(2-(2,6-dioxopiperidin-3-yl)-1-oxoisoindolin-4-yl)oct-7-ynoyl)-6-oxodecahydropyrrolo-[1,2-a][1,5]diazocin-5-yl)carbamoyl)-1H-indol-5-yl Dihydrogen Phosphate], the “degradation of total STAT3 and pSTAT3^Y705 proteins” value on STAT3 protein [2] is “fail to degrade”. The “activity in inhibition of cell growth” value with Molm-16 cell line is “very weak activity”.
The like results for `NC(=O)CC[C@H](NC(=O)[C@@H]1CC[C@@H]2CCN(C(=O)CCCCCC#Cc3cccc4c3CN(C3CCC(=O)NC3=O)C4=O)C[C@H](NC(=O)c3cc4cc(CP(=O)(O)O)ccc4[nH]3)C(=O)N21)C(=O)NC(c1ccccc1)c1ccccc1` (stereo partly drawn) [Compound 33, ((2-(((5S,8S,10aR)-8-(((S)-5-Amino-1-(benzhydrylamino)-1,5-dioxopentan-2-yl)carbamoyl)-3-(8-(2-(2,6-dioxopiperidin-3-yl)-1-oxoisoindolin-4-yl)oct-7-ynoyl)-6-oxodecahydropyrrolo-[1,2-a][1,5]diazocin-5-yl)carbamoyl)-1H-indol-5-yl)methyl)-phosphonic Acid] were, in that order, “fail to degrade” and “very weak activity”.
Regarding `C/C(=C\C(=O)N[C@H]1CN(C(=O)CCCCCC#Cc2cccc3c2CN(C2CCC(=O)NC2=O)C3=O)CC[C@H]2CC[C@@H](C(=O)N[C@@H](CCC(N)=O)C(=O)NC(c3ccccc3)c3ccccc3)N2C1=O)c1ccc(C(F)(F)P(=O)(O)O)cc1` (stereo partly drawn) [Compound 34, ((4-((E)-4-(((5S,8S,10aR)-8-(((S)-5-Amino-1-(benzhydrylamino)-1,5-dioxopentan-2-yl)carbamoyl)-3-(8-(2-(2,6-dioxopiperidin-3-yl)-1-oxoisoindolin-4-yl)oct-7-ynoyl)-6-oxodecahydropyrrolo[1,2-a][1,5]diazocin-5-yl)amino)-4-oxobut-2-en-2-yl)phenyl)difluoromethyl)phosphonic Acid], the “times less potent than SD-36 in STAT3 degradation” value at STAT3 protein [2] is given as > 70 times. The “effect on the levels of STAT3 and pSTAT3^Y705” value on STAT3 protein [3] (SU-DHL-1, concentrations up to 10 μM) is given as “fails to degrade”. Also, the “reducing the levels of STAT3 and pSTAT3^Y705 proteins” value on STAT3 protein [3] is given as “ineffective”.
